OX1R antag-1: OX1R (HCRTR1) antagonists, primary screen, fluorescence, CHO/OX1R cells, Fluo-8 calcium, orexin A; Orexin/Hypocretin receptor type 1 (Homo sapiens), O43613; Fluo-8 calcium fluorescence; inhibition, % at 5 µM; 330,000 compounds, 0.43% hits; AID 434989, 2010;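 active means inhibition above its plate's threshold, mean inhibition of all tested compounds on the plate plus 3 SD, cut at about 37% in these data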;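 further: 0% = orexin A challenge wells and 100% = SB-334867-A antagonist wells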
OX1R antag-2: antagonists of human orexin 1 receptor (OX1R). Orexin/Hypocretin receptor type 1 (Homo sapiens), O43613. OX1R-expressing cells, FRET antagonist read-out. inhibition, % at 6.6 µM. 330,000 compounds, 1.8% hits. AID 485270, 2010; in the data active means inhibition mostly above about 38%, no sharp cut-off; inactive means mostly below about 40%;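 further: 0% = agonist challenge alone and 100% = reference antagonist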
GPR7 antag: GPR7 receptor antagonists, primary screen, cell-based, fluorescence, single concentration. GPR7-expressing cells, fluorescence antagonist assay. inhibition, % at 4.4 µM. 290,000 compounds, 1.1% hits. AID 1861, 2009; in the data active means inhibition above about 16%, passing the limit was not always enough;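 further: cells stimulated with the agonist NPW; 0% = agonist with vehicle and 100% = vehicle without agonist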
Target sequence (P48145 whole entry, looked up): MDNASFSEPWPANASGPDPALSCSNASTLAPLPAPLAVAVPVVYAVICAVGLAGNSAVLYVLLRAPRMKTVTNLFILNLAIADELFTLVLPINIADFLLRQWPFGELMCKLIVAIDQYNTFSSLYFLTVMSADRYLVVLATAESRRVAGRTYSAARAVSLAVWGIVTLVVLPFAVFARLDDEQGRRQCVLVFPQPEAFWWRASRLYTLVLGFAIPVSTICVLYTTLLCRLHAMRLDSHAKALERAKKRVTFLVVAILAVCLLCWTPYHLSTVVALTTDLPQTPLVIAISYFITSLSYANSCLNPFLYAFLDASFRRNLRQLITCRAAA
CHO parental Ca: ATP-evoked calcium signal inhibitors, parental CHO, primary screen, counter-screen for OX1R antagonist project, cell-based, fluorescence, Fluo-8 calcium dye | parental CHO-K1, ATP-induced calcium, Fluo-8 fluorescence | inhibition, % at 5.6 µM | 330,000 compounds, 0.63% hits | AID 463079, 2010;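 active means inhibition above that plate's mean sample inhibition plus 3 SD, cut at about 26% in these data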;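 further: 0% = ATP-challenged DMSO wells and 100% = DMSO wells without ATP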
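material = parental CHO cells | also added = ATP as calcium-mobilizing challenge | dosing = single point at 5.6 µM | detection = intracellular calcium via Fluo-8 no-wash fluorescent dye | read-out = % inhibition | benchmarks = low control ATP plus DMSO, high control DMSO only | repeats = one well per compound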
TAAR1 ag: human TAAR1 agonists, primary screen, Fluo-8 calcium fluorescence, CHO RD-HGA16 cells. vehicle wells 0%, saturating PEA agonist 100%. activation, % at 3 µM. 360,000 compounds, 0.99% hits;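 active means activation above the mean activation of all test compounds in the run plus 3 SD, cut at about 38% in these data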
Target sequence (Q96RJ0 whole entry, looked up): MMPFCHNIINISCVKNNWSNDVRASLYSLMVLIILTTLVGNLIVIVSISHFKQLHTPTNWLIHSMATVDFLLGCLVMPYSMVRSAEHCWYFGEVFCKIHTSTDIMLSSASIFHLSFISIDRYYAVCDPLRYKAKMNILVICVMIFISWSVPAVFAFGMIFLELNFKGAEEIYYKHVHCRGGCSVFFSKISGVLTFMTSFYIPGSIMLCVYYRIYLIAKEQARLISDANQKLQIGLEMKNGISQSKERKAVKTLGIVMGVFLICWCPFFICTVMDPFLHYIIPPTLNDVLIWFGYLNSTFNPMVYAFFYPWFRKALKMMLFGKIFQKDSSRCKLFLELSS
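System: CHO-derived RD-HGA16 cells with stable Gα16 and human TAAR1. Times: 17-24 h plating, Fluo-8 75 min 37 °C, 30 min RT. Measured by: calcium-sensitive Fluo-8 signal, excitation 470-495, emission 515-575 nm. Read-out basis: % activation relative to PEA EC100 response. Control set: DMSO and PEA EC100. Repeats: no replicates (n 1).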
TAAR1 antag: human TAAR1 antagonists, primary screen, Fluo-8 calcium fluorescence, CHO RD-HGA16 cells; AID 624466, 2012; antagonist; 360,000 compounds, 1.5% hits; Trace amine-associated receptor 1 (Homo sapiens), Q96RJ0; inhibition, % at 3 µM;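 active means inhibition above a per-plate cutoff, the mean inhibition of test compounds on that plate plus 3 SD, cut at about 49% in these data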;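 further: 0% = DMSO plus EC80 beta-PEA response and 100% = DMSO alone without agonist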
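Assay system: CHO-derived RD-HGA16 cells stably expressing human TAAR1 plus Gα16. Timing: 140 s kinetic read after compound, 140 s after agonist. Technique: kinetic Fluo-8 calcium fluorescence measurement. Measure: % inhibition of agonist calcium response.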
OX1R Ca confirm: OX1R (HCRTR1) antagonists, confirmation, fluorescence, CHO/OX1R cells, Fluo-8 calcium, orexin A. shares compounds with OX1R antag-1. orexin A calcium Fluo-8 fluorescence. inhibition, % at 5 µM. 1,100 compounds, 38% hits; in the data active means inhibition above about 29%;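 further: 0% = agonist challenge alone and 100% = reference antagonist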
CHO Ca counter: ATP-evoked calcium inhibition in parental CHO, counter-screen for OX1R antagonist project, cell-based, fluorescence, CHO-K1, triplicate; shares compounds with OX1R antag-1; ATP-induced calcium, Fluo-8 fluorescence; inhibition, % at 5.6 µM; 1,100 compounds, 9.3% hits; AID 492965, 2010;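 active means inhibition above a per-plate limit, the mean inhibition of that plate's test compounds plus 3 SD, cut at about 25% in these data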;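 further: 0% = ATP challenge with DMSO and 100% = DMSO without ATP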
OX1R HTRF confirm: OX1R (HCRTR1) antagonists, confirmation, cell-based, HTRF. AID 492964, 2010. 1,800 compounds, 49% hits. OX1R-expressing cells, HTRF antagonist assay. inhibition, % at 6.6 µM. shares compounds with OX1R antag-2; in the data active means inhibition above about 55%;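 further: CHO cells expressing OX1R stimulated with orexin A at about EC80; 0% = agonist challenge alone and 100% = reference antagonist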
CHO-K1 HTRF cnt: signal inhibition in parental CHO-K1 cells, counter-screen for OX1R antagonist project, cell-based, HTRF; inhibition, % at 6.6 µM; shares compounds with OX1R antag-2; 1,800 compounds, 48% hits; HTRF counterscreen; AID 493232, 2011; in the data active means inhibition above about 17%;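 further: 0% = agonist challenge with vehicle and 100% = vehicle alone without agonist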
An asterisk follows results filed as active; . = not tested or not shown. Rows were chosen to be rich in hits. Some 4.6% of all compounds tested hit in one or more screens of this group.

SMILES | OX1R antag-1 | OX1R antag-2 | GPR7 antag | CHO parental Ca | TAAR1 ag | TAAR1 antag | OX1R Ca confirm | CHO Ca counter | OX1R HTRF confirm | CHO-K1 HTRF cnt
Nc1nc2ccc(-c3nc4ccccc4o3)cc2s1 | 71.6* | 97.3* | 2.2 | -12.0 | 4.7 | 3.4 | 32.0* | -3.7 | 89.2* | 5.3
O=c1[nH]nc(Cc2ccc(Cl)cc2)c2ccccc12 | -24.2 | 22.0 | 1.1 | -9.0 | 20.8 | 10.7 | . | . | . | .
C=CCn1c(SCC(=O)Nc2cc3oc4ccccc4c3cc2OC)nnc1-c1cnccn1 | 57.2* | 90.8* | 2.7 | -11.8 | 3.9 | 1.0 | 65.7* | -7.0 | 90.5* | 3.4
Cc1cc2nc(N3CCN(C(=O)c4ccco4)CC3)sc2cc1C | -10.1 | 6.5 | . | -3.2 | 4.0 | -10.2 | . | . | . | .
CCn1c(SCC(=O)Nc2cc3oc4ccccc4c3cc2OC)nnc1-c1cccs1 | 50.1* | 83.0* | -3.3 | -25.1 | 0.9 | -4.5 | 49.1* | -11.5 | 89.0* | 6.4
CC1CCCCN1S(=O)(=O)c1coc(C(N)=O)c1 (configuration not stated) | 3.9 | 10.5 | -8.8 | -11.6 | 1.2 | -6.1 | . | . | . | .
COc1ccccc1NC(=O)Nc1ccc(-n2ccc(C(F)(F)F)n2)cc1 | 33.8 | 7.2 | -3.6 | -2.5 | 2.8 | -22.4 | 5.2 | 3.7 | . | .
Cc1cc(Nc2cccc(Cl)c2)nc(N2CCOCC2)n1 | -19.6 | 22.7 | -12.3 | -11.2 | 6.3 | -22.6 | . | . | . | .
Cc1cc(C)nc(NC(=O)CSc2nc3ccccc3s2)n1 | 43.1* | 97.9* | 5.2 | -11.3 | 12.1 | -10.8 | 42.3* | -7.8 | 82.4* | -0.5
CCC1CCCCN1C(=O)CCCOc1ccccc1 (configuration not stated) | -18.3 | 5.0 | -3.0 | -22.5 | 2.2 | 7.1 | . | . | . | .
Cc1ccc(NC(=O)CN2CCCC2c2cccs2)cc1S(=O)(=O)N1CCCCC1 (configuration not stated) | 43.3* | 29.5* | . | -5.5 | 16.7 | 16.1 | 12.1 | 1.0 | 47.6 | 0.7
COc1ccc(CCNc2cc(C)[nH]c(=O)c2)cc1OC | 31.4 | 44.8* | -9.3 | -3.0 | 1.4 | -21.5 | 4.9 | 3.6 | 18.1 | 5.1
O=C(CSc1nnc(NCc2ccccc2)s1)c1ccco1 | 31.6 | 53.6 | 3.4 | -13.6 | 8.8 | -1.6 | 7.2 | 10.1 | . | .
COc1ccc(NC(=O)C(=O)Nc2cccc3cccnc23)cc1OC | 53.3* | 81.0* | -19.9 | -4.1 | 0.5 | -4.0 | 61.3* | -3.9 | 92.6* | 13.2
COc1ccc(C(C(=O)NCc2ccccc2)N(Cc2cccnc2)C(=O)c2snc(C(N)=O)c2N)cc1OC (configuration not stated) | -16.2 | 13.1 | -8.8 | -9.1 | 4.3 | 19.9 | . | . | . | .
CCN(CC)S(=O)(=O)c1ccc(OCC(=O)NC(=O)c2ccccc2OC)c([N+](=O)[O-])c1 | -14.7 | 18.4 | -12.4 | -4.9 | 0.8 | 11.5 | . | . | . | .
COCCn1c(=O)[nH]c2cc(C(=O)N3CCN(c4cccc(Cl)c4)CC3)ccc2c1=O | 25.1 | 6.6 | -3.7 | 12.7 | 6.3 | 0.2 | -2.3 | -1.0 | . | .
Cc1ccc(OCCC(=O)N(CCC(C)C)c2c(N)n(Cc3ccccc3)c(=O)[nH]c2=O)cc1 | 37.3 | 26.3 | . | -13.1 | . | . | -4.9 | -11.0 | . | .
Cc1nn(-c2ccccc2)c(C)c1/C=N/NC(=O)c1cc(-c2ccccc2)n[nH]1 | 87.4* | 97.8* | 8.8 | -23.1 | 14.8 | 38.6 | 63.7* | -5.3 | 80.8* | -18.8
CCOc1ccccc1NC(=O)COC(=O)C(CC(C)C)N1C(=O)C2CC=CCC2C1=O (configuration not stated) | 32.0 | 60.0* | 12.8 | -18.4 | -1.6 | 22.2 | 18.3 | -7.8 | 42.7 | 8.6
COc1ccc(NC(=O)CSc2nc3ccsc3c(=O)n2CCC(=O)O)cc1 | . | . | . | . | 1.0 | 2.8 | . | . | . | .
CC(=O)Nc1ccc(S(=O)(=O)NC2=NCN(c3ccc([N+](=O)[O-])cc3)CN2)cc1 | -9.8 | 13.3 | -9.0 | 0.4 | 2.9 | -2.4 | . | . | . | .
O=C(CN1C(=O)/C(=C\c2cccc(Br)c2)Oc2ccccc21)NCC1CCCO1 (configuration not stated) | 31.7 | 67.5* | 4.0 | -23.0 | -0.6 | -9.3 | 78.8* | -12.5 | 90.2* | 1.4
COc1ccc(Br)cc1CN1CCN(c2ncccn2)CC1 | -16.9 | 4.4 | . | -9.8 | 0.2 | -24.9 | . | . | . | .
CCn1c2ccccc2c2cc(NC(=O)c3cc(OC)cc(OC)c3)ccc21 | 81.3* | 85.4* | -3.9 | -14.6 | -0.9 | -8.4 | 96.2* | -13.3 | 89.2* | -11.1
SMILES | OX1R antag-1 | OX1R antag-2 | GPR7 antag | CHO parental Ca | TAAR1 ag | TAAR1 antag | OX1R Ca confirm | CHO Ca counter | OX1R HTRF confirm | CHO-K1 HTRF cnt
COc1ccc(OC)c(S(=O)(=O)Nc2ccc(Oc3ccccc3)cc2)c1 | 45.3 | 9.6 | -16.1 | 13.2 | 26.8 | 26.6 | 9.2 | 9.5 | . | .
CC1CCN(S(=O)(=O)c2ccc(S(=O)(=O)NCC(=O)C(C)(C)C)cc2)CC1 | -12.8 | 6.5 | -1.1 | -11.0 | 1.3 | -8.8 | . | . | . | .
Cn1c2ccccc2c2cc(/C=N/NC(=O)c3ccc(O)cc3O)ccc21 | 34.3 | 91.5* | 1.7 | 1.6 | . | . | 27.7 | 25.0* | 73.3* | 12.8
CC(C)(C)[C@@H]1COC(=O)[C@H](Cc2ccc(F)cc2)C/C=C\C[C@@H](CC(=O)N(CCO)Cc2ccccc2)C(=O)N1 | 56.8 | 66.9* | . | -15.2 | 20.9 | 43.8 | 21.7 | -17.7 | 72.4* | -2.6
CCn1c(SCC(=O)Nc2nc(-c3ccccc3)cs2)nnc1-c1ccccc1 | 54.1* | 62.0* | -10.8 | -13.8 | 4.7 | 26.3 | 14.5 | 2.1 | 72.0* | 0.1
Cc1ccc(-c2nc3ccccc3[nH]2)cc1NC(=O)c1ccc2c(c1)OCO2 | -13.6 | 9.9 | 7.8 | -16.6 | 17.3 | 6.4 | . | . | . | .
Cc1ccc(C)c2[nH]c(=O)c(CCNC(=O)c3ccc4c(c3)OCO4)cc12 | -14.5 | 22.3 | 15.2 | -3.5 | 7.2 | 1.5 | . | . | . | .
Cc1ccc(S(=O)(=O)N2CCN(Cc3nnc(-c4c(-c5ccccc5)noc4C)o3)CC2)cc1 | -11.7 | 4.4 | . | -7.7 | 2.1 | -1.2 | . | . | . | .
Cc1ccc(NC2CCCN(C(=O)c3cccc(-c4ncc[nH]4)c3)C2)cc1C (configuration not stated) | 32.2 | 92.8* | -4.7 | -19.6 | 2.1 | -8.3 | 65.2* | -15.1 | 91.6* | 3.8

Screening data from PubChem.
